Experimental findings from ChEMBL document CHEMBL4257520, “Design, synthesis and bioactivity investigation of tetrandrine derivatives as potential anti-cancer agents” (Medchemcomm, 2018) are described below.

Assay [1] deals with HEL. The assay can be described thus: Antiproliferative activity against HEL cells after 48 hrs by MTT assay. In kind it is functional, cell-based. Particulars: Homo sapiens. The gist of the method: (§1)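 MTT assay on human cancer lines held at 37 °C, 95% humidity, 5% CO2. Cells were exposed to compounds at 20.0–0.5 μM for 48 h, then washed twice with PBS. MTT (5 mg mL–1 in PBS) was added for 4 h at 37 °C, the formazan was dissolved in DMSO, and A490 was read. IC50 comes from replicate wells over three independent experiments.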
(In general: Formazan colour is commonly taken as a measure of viable cells.)

The test system of assay [2] is K562. In words: Antiproliferative activity against human K562 cells after 48 hrs by MTT assay. The assay is classed as functional, cell-based. Particulars: K562, 48 h. In short, it runs like this:
as §1

For assay [3], the system named is PC-3. The assay can be described thus: Antiproliferative activity against human PC3 cells after 48 hrs by MTT assay. In kind it is functional, cell-based. Particulars: PC-3, 48 h. In short, it runs like this: as §1
Assay [4] can be described thus: Antiproliferative activity against human WM9 cells after 48 hrs by MTT assay. Particulars: WM9, 48 h. In kind it is functional, cell-based. In short, it runs like this: as §1
For assay [5], the system named is MDA-MB-231. In words: Antiproliferative activity against human MDA-MB-231 cells after 48 hrs by MTT assay. In kind it is functional, cell-based. The settings on record: MDA-MB-231, 48 h. In short, it runs like this:
as §1

Assay [6] deals with L02. In words: Cytotoxicity against human HL7702 cells after 48 hrs by MTT assay. In kind it is cell-based. The settings on record: L02, 48 h. In short, it runs like this:
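Normal human liver HL7702 cells were assessed by MTT assay, with formazan absorbance as the read-out, to give an IC50 for cytotoxicity.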

pIC50: −log10 of the molar value.

With `COc1cc(NS(=O)(=O)c2ccccc2F)c2cc1Oc1ccc(cc1)C[C@H]1c3cc(c(OC)cc3CCN1C)Oc1c(OC)c(OC)cc3c1[C@H](C2)N(C)CC3`, the negative-log IC50 (pIC50) in assay [1] was 5.52; in assay [2], 5.23; in assay [3] it was 5.23; in assay [4], 5.38; in assay [5], 5.10; in assay [6], 4.79.

With `COc1cc(NS(=O)(=O)c2cc(Cl)cc(Cl)c2)c2cc1Oc1ccc(cc1)C[C@H]1c3cc(c(OC)cc3CCN1C)Oc1c(OC)c(OC)cc3c1[C@H](C2)N(C)CC3`, the pIC50 was 5.25 in assay [1]; 5.83 in assay [2]; 5.47 in assay [3]; 5.43 in assay [4]; 5.41 in assay [5]; 4.86 in assay [6].

For the compound `CCCCS(=O)(=O)Nc1cc(OC)c2cc1C[C@H]1c3c(cc(OC)c(OC)c3Oc3cc4c(cc3OC)CCN(C)[C@H]4Cc3ccc(cc3)O2)CCN1C`, the negative-log IC50 (pIC50) in assay [1] was 5.17; in assay [2], 5.14; in assay [3] it was 5.28; in assay [4], 5.20; in assay [5], 5.27; in assay [6], 4.65.

Consider `COc1cc(NS(=O)(=O)c2cccc([N+](=O)[O-])c2)c2cc1Oc1ccc(cc1)C[C@H]1c3cc(c(OC)cc3CCN1C)Oc1c(OC)c(OC)cc3c1[C@H](C2)N(C)CC3`, for which the negative-log IC50 (pIC50) in assay [1] was 5.66; in assay [2], 5.75; in assay [3], 5.71; in assay [4], 5.47; in assay [5], 5.20; in assay [6], 5.00.

Consider `COc1cc(NS(=O)(=O)c2ccccc2Cl)c2cc1Oc1ccc(cc1)C[C@H]1c3cc(c(OC)cc3CCN1C)Oc1c(OC)c(OC)cc3c1[C@H](C2)N(C)CC3`, for which the pIC50 in assay [1] is 5.46; in assay [2], 5.45; in assay [3] it was 5.33; in assay [4] it was 5.39; in assay [5] it was 5.13; in assay [6] it was 5.10.

Take `COc1cc(N)c2cc1Oc1ccc(cc1)C[C@H]1c3cc(c(OC)cc3CCN1C)Oc1c(OC)c(OC)cc3c1[C@H](C2)N(C)CC3`: the pIC50 in assay [1] is 5.18; in assay [2], 5.52; in assay [3], 5.57; in assay [4], 5.20; in assay [5], 5.45.

For `COc1cc(NS(=O)(=O)c2cccc(Br)c2)c2cc1Oc1ccc(cc1)C[C@H]1c3cc(c(OC)cc3CCN1C)Oc1c(OC)c(OC)cc3c1[C@H](C2)N(C)CC3`, the pIC50 was 5.54 in assay [1]; 5.84 in assay [2]; 5.46 in assay [3]; 5.77 in assay [4]; 5.42 in assay [5]; 5.06 in assay [6].

For `COc1cc(NS(=O)(=O)c2ccc(C(C)(C)C)cc2)c2cc1Oc1ccc(cc1)C[C@H]1c3cc(c(OC)cc3CCN1C)Oc1c(OC)c(OC)cc3c1[C@H](C2)N(C)CC3`, the pIC50 was 5.02 in assay [1]; 5.50 in assay [2]; 5.31 in assay [3]; 5.39 in assay [4]; 5.28 in assay [5]; 4.58 in assay [6].

`COc1ccc2cc1Oc1ccc(cc1)C[C@H]1c3cc(c(OC)cc3CCN1C)Oc1c(OC)c(OC)cc3c1[C@H](C2)N(C)CC3` [FANCHININ]: the negative logarithm of the IC50 (pIC50) in assay [1] was 5.13; in assay [2], 4.93; in assay [3], 5.23; in assay [4], 5.21; in assay [5] it was 5.05; in assay [6] it was 4.35.

As to `COc1cc(NS(C)(=O)=O)c2cc1Oc1ccc(cc1)C[C@H]1c3cc(c(OC)cc3CCN1C)Oc1c(OC)c(OC)cc3c1[C@H](C2)N(C)CC3`, the negative-log IC50 (pIC50) in assay [1] is 5.59; in assay [2], 5.45; in assay [3] it was 5.47; in assay [4] it was 5.59; in assay [5], 5.25; in assay [6], 4.83.

On to `COc1cc(NS(=O)(=O)c2c(C)cc(C)cc2C)c2cc1Oc1ccc(cc1)C[C@H]1c3cc(c(OC)cc3CCN1C)Oc1c(OC)c(OC)cc3c1[C@H](C2)N(C)CC3`, for which the pIC50 was 5.32 in assay [1]; 5.49 in assay [2]; 5.48 in assay [3]; 5.38 in assay [4]; 5.27 in assay [5]; 4.67 in assay [6].

Turning to `COc1cc(NS(=O)(=O)c2ccccc2)c2cc1Oc1ccc(cc1)C[C@H]1c3cc(c(OC)cc3CCN1C)Oc1c(OC)c(OC)cc3c1[C@H](C2)N(C)CC3`, the negative-log IC50 (pIC50) in assay [1] was 5.41; in assay [2], 5.51; in assay [3], 5.35; in assay [4], 5.70; in assay [5], 5.13; in assay [6], 4.87.

Consider `COc1cc(NS(=O)(=O)c2ccc(C(F)(F)F)cc2)c2cc1Oc1ccc(cc1)C[C@H]1c3cc(c(OC)cc3CCN1C)Oc1c(OC)c(OC)cc3c1[C@H](C2)N(C)CC3`, for which the pIC50 in assay [1] was 5.54; in assay [2], 5.44; in assay [3], 5.42; in assay [4], 5.35; in assay [5], 5.18; in assay [6], 5.09.

As for `COc1cc([N+](=O)[O-])c2cc1Oc1ccc(cc1)C[C@H]1c3cc(c(OC)cc3CCN1C)Oc1c(OC)c(OC)cc3c1[C@H](C2)N(C)CC3`, the pIC50 in assay [1] is 5.13; in assay [2], 5.04; in assay [3], 5.17; in assay [4], 4.92; in assay [5], 4.95.

For the compound `COc1cc(NS(=O)(=O)c2ccc(F)cc2)c2cc1Oc1ccc(cc1)C[C@H]1c3cc(c(OC)cc3CCN1C)Oc1c(OC)c(OC)cc3c1[C@H](C2)N(C)CC3`, the pIC50 is 5.80 in assay [1]; 5.48 in assay [2]; 5.49 in assay [3]; 5.36 in assay [4]; 5.11 in assay [5]; 4.92 in assay [6].

`COc1cc(NS(=O)(=O)c2ccc(NC(C)=O)cc2)c2cc1Oc1ccc(cc1)C[C@H]1c3cc(c(OC)cc3CCN1C)Oc1c(OC)c(OC)cc3c1[C@H](C2)N(C)CC3`: the pIC50 was 4.97 in assay [1]; 5.46 in assay [2]; 5.32 in assay [3]; 5.48 in assay [4]; 5.18 in assay [5]; 4.76 in assay [6].

Take `COc1cc(NS(=O)(=O)c2ccc(Br)cc2)c2cc1Oc1ccc(cc1)C[C@H]1c3cc(c(OC)cc3CCN1C)Oc1c(OC)c(OC)cc3c1[C@H](C2)N(C)CC3`: the pIC50 in assay [1] was 5.42; in assay [2], 5.43; in assay [3], 5.40; in assay [4] it was 5.07; in assay [5], 5.25; in assay [6] it was 5.03.

On to `CC[C@]1(O)C[C@H]2CN(CCc3c([nH]c4ccccc34)[C@@](C(=O)OC)(c3cc4c(cc3OC)N(C=O)[C@H]3[C@@](O)(C(=O)OC)[C@H](OC(C)=O)[C@]5(CC)C=CCN6CC[C@]43[C@@H]65)C2)C1` [VINCRISTINE], for which the negative logarithm of the IC50 (pIC50) was 5.22 in assay [1]; 5.27 in assay [2]; 5.27 in assay [3]; 5.37 in assay [4]; 5.01 in assay [5].

`COc1cc(NS(=O)(=O)C(F)(F)F)c2cc1Oc1ccc(cc1)C[C@H]1c3cc(c(OC)cc3CCN1C)Oc1c(OC)c(OC)cc3c1[C@H](C2)N(C)CC3`: the negative-log IC50 (pIC50) was 5.23 in assay [1]; 5.15 in assay [2]; 5.25 in assay [3]; 5.24 in assay [4]; 5.17 in assay [5]; 4.73 in assay [6].

Consider `COc1cc(NS(=O)(=O)c2cccc3cccnc23)c2cc1Oc1ccc(cc1)C[C@H]1c3cc(c(OC)cc3CCN1C)Oc1c(OC)c(OC)cc3c1[C@H](C2)N(C)CC3`, for which the negative logarithm of the IC50 (pIC50) in assay [1] was 5.55; in assay [2], 5.86; in assay [3], 5.37; in assay [4], 5.34; in assay [5], 5.20; in assay [6] it was 4.90.

For `COc1cc(NS(=O)(=O)c2c(C(C)C)cc(C(C)C)cc2C(C)C)c2cc1Oc1ccc(cc1)C[C@H]1c3cc(c(OC)cc3CCN1C)Oc1c(OC)c(OC)cc3c1[C@H](C2)N(C)CC3`, the pIC50 in assay [1] was 5.27; in assay [2], 5.17; in assay [3], 5.26; in assay [4], 5.67; in assay [5] it was 5.27; in assay [6] it was 4.49.

Take `COc1cc(NS(=O)(=O)c2ccc([N+](=O)[O-])cc2)c2cc1Oc1ccc(cc1)C[C@H]1c3cc(c(OC)cc3CCN1C)Oc1c(OC)c(OC)cc3c1[C@H](C2)N(C)CC3`: the negative-log IC50 (pIC50) in assay [1] was 5.43; in assay [2], 5.39; in assay [3], 5.35; in assay [4], 5.37; in assay [5], 5.15; in assay [6], 4.85.

For the compound `COc1cc(NS(=O)(=O)c2ccc(Cl)nc2)c2cc1Oc1ccc(cc1)C[C@H]1c3cc(c(OC)cc3CCN1C)Oc1c(OC)c(OC)cc3c1[C@H](C2)N(C)CC3`, the pIC50 in assay [1] was 5.22; in assay [2], 5.23; in assay [3], 5.24; in assay [4], 5.10; in assay [5] it was 5.16; in assay [6], 4.71.

Take `COc1cc(NS(=O)(=O)c2ccccc2[N+](=O)[O-])c2cc1Oc1ccc(cc1)C[C@H]1c3cc(c(OC)cc3CCN1C)Oc1c(OC)c(OC)cc3c1[C@H](C2)N(C)CC3`: the negative logarithm of the IC50 (pIC50) was 5.24 in assay [1]; 5.30 in assay [2]; 5.14 in assay [3]; 5.49 in assay [4]; 5.60 in assay [5]; 4.79 in assay [6].

What is called pIC50 is the IC50 on a negative log10 scale, so that one unit is a factor of ten. High values mean a low IC50, low ones a high IC50.
